# Experimental data from different studies.
# Lines come from different studies, so protocols differ.
# Target: Mitogen-activated protein kinase 9 (MAPK9, Homo sapiens, UniProt P45984)
SMILES,test,conditions,quantity,value
O=c1[nH]c2ccccc2n1C1CCN(Cc2ccc(-c3[nH]c4cc5ncnc5cc4nc3-c3ccccc3)cc2)CC1,cell-free assay,0.5 µM,remaining signal,91.9%
Cn1cc(-c2cccc(N3CCc4c(sc5c4CC(C)(C)C5)C3=O)c2CO)cc(Nc2ccncn2)c1=O,"enzyme activity, inhibitor",1 µM,inhibition,12%
CC(C)(C)c1cc(C=C(C#N)C#N)cc(Br)c1O,"enzyme activity, inhibitor",0.5 µM,remaining activity,103%
Cn1cc(-c2cc(F)cc(N3CCn4c(cc5c4CCCC5)C3=O)c2CO)cc(Nc2ccc(N3CCN(C4COC4)CC3)cn2)c1=O,"enzyme activity, inhibitor",0.1 µM,inhibition,1%
Nc1ncc(-c2nc(N3CCOCC3)nc(N3CCOCC3)n2)c(C(F)F)n1,"binding, competition with immobilised ligand",10 µM,remaining binding,83%
Cc1nn(C)cc1-c1nc2c(N3CCN(Cc4ccc(Cl)cc4)CC3)c(Cl)cnc2[nH]1,"binding, competition with immobilised ligand",1 µM,remaining binding,100%
COc1ncccc1-c1cnn2ccc(N3CCN(C(=O)OC(C)C)CC3)nc12,"binding, competition with immobilised ligand",1 µM,remaining binding,100%
Cn1cncc1[C@@](O)(COc1ccc(C#N)cc1-c1ccc(OC(F)(F)F)cc1)c1ccc(C#N)cc1,"cell-free assay, competition with immobilised ligand",1 µM,remaining binding,92%
